How the values were obtained:
Human alphaherpesvirus 2 = assay: Antiviral activity against Herpes simplex virus 2 G infected in human HEL cells assessed as inhibition of virus-induced cytopathic effect; assay type: functional, cell-based; settings: Human alphaherpesvirus 2, strain G
In short: (§1)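 Confluent HEL fibroblast monolayers were inoculated in 96-well plates with 100 CCID50 of virus in the presence of serially varied compound concentrations. Cytopathicity was scored once untreated infected controls reached full CPE.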

Human alphaherpesvirus 1 [1] = assay: Antiviral activity against Herpes simplex virus 1 KOS infected in human HEL cells assessed as inhibition of virus-induced cytopathic effect; assay type: functional, cell-based; settings: Human alphaherpesvirus 1, KOS; in short: as §1
[2] = system: Human immunodeficiency virus 1; assay: Antiviral activity against HIV1 X4LAI.04 infected in human MT4 cells assessed as decrease in viral replication by p24gag-based luminex assay; assay type: functional, cell-based; settings: Human immunodeficiency virus 1, X4LAI.04, MT4
In short: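 10^6 MT-4 cells were infected with HIV-1 X4LAI.04 (7 ng p24) for 2 h at 37 °C, then washed with PBS and resuspended. Compounds were added and cultures were kept 3 days at 37 °C. Supernatant p24 was measured by bead-based Luminex. Inhibition was calculated as (1 − p24 treated/p24 untreated) × 100, and EC50 was derived from it.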

MT4 = assay: Cytotoxicity against human MT4 cells assessed as reduction in cell viability by cell counting method; assay type: cell-based
In short: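 MT-4 cultures, untreated or treated, were assessed with an automated cell counter using propidium iodide staining to enumerate total and dead cells.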

HEL = assay: Cytotoxicity against human HEL cells assessed as cell growth inhibition by cell counting method; assay type: cell-based
Human alphaherpesvirus 3 [3] = assay: Antiviral activity against thymidine kinase deficient Varicella-Zoster virus 07-1 infected in human HEL cells assessed as inhibition of virus-induced cytopathic effect; assay type: functional, cell-based; settings: Human alphaherpesvirus 3, 07-1, HEL
In short: (§2)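 Confluent HEL fibroblast cultures were inoculated with 20 PFU of VZV in the presence of varying compound concentrations. Plaque formation was recorded once untreated infected controls reached completion.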

Human alphaherpesvirus 1 [4] = assay: Antiviral activity against ACV-resistant thymidine kinase deficient Herpes simplex virus 1 KOS infected in human HEL cells assessed as inhibition of virus-induced cytopathic effect; assay type: functional, cell-based; settings: Human alphaherpesvirus 1, KOS; in short: as §1
Human betaherpesvirus 5 [5] = assay: Antiviral activity against human cytomegalovirus AD-169 infected in human HEL cells assessed as inhibition of virus-induced cytopathic effect; assay type: functional, cell-based; settings: Human betaherpesvirus 5, AD-169, HEL; in short: as §1
Human betaherpesvirus 5 [6] = assay: Antiviral activity against human cytomegalovirus Davis infected in human HEL cells assessed as inhibition of virus-induced cytopathic effect; assay type: functional, cell-based; settings: Human betaherpesvirus 5, Davis; in short: as §1
[7] = Cytotoxicity against human HEL cells assessed as alteration to cell morphology by microscopic analysis; assay type: cell-based
In short: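 Minimal cytotoxic concentration is the compound concentration giving a microscopically visible alteration of HEL cell morphology, scored in the antiviral assay cultures.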

CCRF-CEM = assay: Cytostatic activity human CEM cells assessed as reduction in cell viability after 72 hrs by cell counting method; assay type: cell-based; settings: ccrf-cem, 72 h
In short: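 (5–7.5) × 10^? CEM cells per well were grown with compound for 72 h at 37 °C under humidified CO2. Cells were counted in a Coulter counter.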

Human alphaherpesvirus 3 [8] = assay: Antiviral activity against Varicella-Zoster virus OKA infected in human HEL cells assessed as inhibition of virus-induced cytopathic effect; assay type: functional, cell-based; settings: Human alphaherpesvirus 3, strain Oka vaccine; in short: as §2

Structure (SMILES)	EC50 (Human alphaherpesvirus 2)	EC50 (Human alphaherpesvirus 1 [1])	EC50 [2]	IC50 (MT4)	CC50 (HEL)	EC50 (Human alphaherpesvirus 3 [3])	EC50 (Human alphaherpesvirus 1 [4])	EC50 (Human betaherpesvirus 5 [5])	EC50 (Human betaherpesvirus 5 [6])	MCC [7]	CC50 (CCRF-CEM)	EC50 (Human alphaherpesvirus 3 [8])
CC(C)(NP(=O)(OCC(CCn1cnc2c(=O)[nH]c(N)nc21)COP(=O)(NC(C)(C)C(=O)OCc1ccccc1)Oc1cccc2ccccc12)Oc1cccc2ccccc12)C(=O)OCc1ccccc1 (configuration not stated)	> 20 µM	> 20 µM	> 150 µM	> 150 µM	> 100 µM	> 50 µM	> 20 µM	> 50 µM	> 50 µM	50 to 100 µM	> 250 µM	> 50 µM
C[C@H](NP(=O)(OCC(CCn1cnc2c(=O)[nH]c(/N=C/N(C)C)nc21)COP(=O)(N[C@@H](C)C(=O)OCc1ccccc1)Oc1ccccc1)Oc1ccccc1)C(=O)OCc1ccccc1 (some centres not stated)	> 100 µM	> 100 µM	9 µM	10 µM	47 µM	28.6 µM	> 100 µM	> 50 µM	> 50 µM	50 to 100 µM	21 µM	29.8 µM
CC(C)(NP(=O)(OCC(CO)CCn1cnc2c(=O)[nH]c(N)nc21)Oc1cccc2ccccc12)C(=O)OCc1ccccc1 (configuration not stated)	52 µM	75 µM	95 µM	100 µM	> 100 µM	> 50 µM	> 100 µM	> 50 µM	> 50 µM	50 to 100 µM		20.9 µM
Nc1nc2c(ncn2COCCO)c(=O)[nH]1 [ACYCLOVIR]					787 µM							
CCC(C)(C)COC(=O)[C@H](C)NP(=O)(OCC(CO)CCn1cnc2c(OC)nc(N)nc21)Oc1cccc2ccccc12 (some centres not stated)	10 µM	11 µM	24 µM	17 µM	28 µM	9.7 µM	≥ 20 µM	43 µM	> 50 µM	50 to 100 µM	18 µM	4.4 µM
C[C@H](NP(=O)(OCC(CCn1cnc2c(=O)[nH]c(N)nc21)COP(=O)(N[C@@H](C)C(=O)OCc1ccccc1)Oc1cccc2ccccc12)Oc1cccc2ccccc12)C(=O)OCc1ccccc1 (some centres not stated)	> 100 µM	> 100 µM			> 100 µM	> 50 µM	> 100 µM	> 50 µM	> 50 µM	50 to 100 µM	> 10 µM	13.5 µM
C[C@H](NP(=O)(OCC(COP(=O)(N[C@@H](C)C(=O)OCc1ccccc1)Oc1ccccc1)OCn1cnc2c(=O)[nH]c(N)nc21)Oc1ccccc1)C(=O)OCc1ccccc1 (some centres not stated)	2.5 µM	3 µM	30 µM	> 150 µM	> 100 µM	21.3 µM	14.5 µM	44.7 µM		> 100 µM	159 µM	23.3 µM
C[C@H](NP(=O)(OCC(CO)OCn1cnc2c(=O)[nH]c(N)nc21)Oc1ccccc1)C(=O)OCc1ccccc1 (some centres not stated)	3 µM	0.6 µM	17 µM	20 µM	≥ 81 µM	3.2 µM	3 µM	7.9 µM	5 µM	> 100 µM		7.3 µM
C[C@H](NP(=O)(OCC(CCn1cnc2c(Cl)nc(N)nc21)COP(=O)(N[C@@H](C)C(=O)OCc1ccccc1)Oc1ccccc1)Oc1ccccc1)C(=O)OCc1ccccc1 (some centres not stated)	> 100 µM	> 100 µM	7 µM	20 µM	4 µM	44.1 µM	> 100 µM	> 100 µM	> 100 µM	> 100 µM	14 µM	44 µM
C[C@H](NP(=O)(OCC(COP(=O)(N[C@@H](C)C(=O)OCc1ccccc1)Oc1cccc2ccccc12)OCn1cnc2c(=O)[nH]c(N)nc21)Oc1cccc2ccccc12)C(=O)OCc1ccccc1 (some centres not stated)	2.5 µM	1.3 µM		> 150 µM	> 100 µM	4.1 µM	2.5 µM	27.4 µM	11.2 µM	50 to 100 µM		6.2 µM

Reference: ChEMBL document CHEMBL4017507 (J Med Chem, 2017)
